SMILES strings stand for the structures.

Assay [1] has as its target 5-hydroxytryptamine receptor 2A (Homo sapiens, UniProt P28223). In words: Displacement of [3H]ketanserin from human recombinant 5HT2A receptor expressed in avCHO-K1 cells. Type of assay: cell-based, CHO-K1. The gist of the method: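 Used frozen membranes. [3H]ketanserin was at 1 nM, with mianserin defining nonspecific binding. Incubated 15 min at 37 °C in 50 mM Tris-HCl pH 7.4, then harvested on GF/C glass fiber filters presoaked in 0.05% Brij.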

The target in assay [2] is T1, 5-hydroxytryptamine receptor 2C (Homo sapiens, UniProt P28335).
T1 sequence (P28335 whole entry): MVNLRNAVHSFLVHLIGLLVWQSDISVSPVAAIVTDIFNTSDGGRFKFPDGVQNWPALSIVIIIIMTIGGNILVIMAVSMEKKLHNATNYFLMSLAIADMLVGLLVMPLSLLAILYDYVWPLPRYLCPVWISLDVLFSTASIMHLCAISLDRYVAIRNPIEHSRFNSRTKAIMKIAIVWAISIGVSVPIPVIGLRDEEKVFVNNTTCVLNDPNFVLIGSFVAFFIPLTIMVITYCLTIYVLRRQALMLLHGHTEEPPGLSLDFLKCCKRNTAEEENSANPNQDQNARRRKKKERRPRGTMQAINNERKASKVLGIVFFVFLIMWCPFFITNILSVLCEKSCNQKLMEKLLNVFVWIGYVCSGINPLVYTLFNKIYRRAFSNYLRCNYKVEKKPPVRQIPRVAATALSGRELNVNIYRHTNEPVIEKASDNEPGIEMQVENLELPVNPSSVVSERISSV
Kind of assay: Displacement of [3H]mesulergine from human recombinant 5HT2C receptor expressed in CHO-K1 cells. Type of assay: cell-based. The gist of the method: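 Frozen membranes from a stable cell line were incubated with 1 nM [3H]mesulergine and test compound in 50 mM Tris-HCl pH 7.7 containing 0.1% ascorbic acid and pargyline, 30 min at 37 °C. Mianserin defined nonspecific binding. Terminated by rapid filtration through GF/C filters presoaked in 1% BSA.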
On the technique in general: Loss of bound radioactivity is the signal in a displacement assay; it reports binding, not function.

Assay [3] deals with 5-hydroxytryptamine receptor 7 (Homo sapiens, UniProt P34969). In words: Displacement of [3H]LSD from human recombinant 5HT7 receptor expressed in CHO cells. Type of assay: cell-based. Summed up: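 Membranes from stably transfected CHO cells. Reaction mix held 3 nM [3H]LSD and test compound in 50 mM Tris-HCl pH 7.4 with 10 mM MgCl2 and 0.5 mM EDTA, incubated 90 min at 27 °C. Stopped by rapid filtration on GF/C filters presoaked in 0.3% polyethylenimine, then scintillation counted. Methiothepin defined nonspecific binding. 7-8 concentrations were run in duplicate, and IC50 came from nonlinear regression of isotherms from three assays.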
Chain of 5-hydroxytryptamine receptor 7 (P34969 whole entry): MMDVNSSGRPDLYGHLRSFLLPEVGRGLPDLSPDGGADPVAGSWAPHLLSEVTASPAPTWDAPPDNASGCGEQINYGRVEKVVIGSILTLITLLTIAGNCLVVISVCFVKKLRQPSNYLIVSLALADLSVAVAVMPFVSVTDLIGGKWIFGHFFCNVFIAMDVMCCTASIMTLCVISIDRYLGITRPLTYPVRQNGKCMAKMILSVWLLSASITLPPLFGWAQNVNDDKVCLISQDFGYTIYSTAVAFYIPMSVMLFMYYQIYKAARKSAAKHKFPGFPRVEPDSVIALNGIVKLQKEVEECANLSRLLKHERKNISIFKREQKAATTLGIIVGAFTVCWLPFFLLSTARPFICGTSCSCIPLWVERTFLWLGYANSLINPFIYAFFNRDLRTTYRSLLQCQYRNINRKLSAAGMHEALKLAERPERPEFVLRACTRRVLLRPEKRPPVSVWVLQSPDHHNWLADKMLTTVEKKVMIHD

The species entered for the next assay is Homo sapiens. In words: Selectivity for human recombinant 5HT2A receptor over human recombinant 5HT7 receptor.
For assay [4], the target named is Serotonin 2 receptors; 5-HT2a & 5-HT2c (Homo sapiens) (UniProt P28223+P28335). Kind of assay: Selectivity for human recombinant 5HT2A receptor over human recombinant 5HT2C receptor.
Chain of Serotonin 2 receptors; 5-HT2a & 5-HT2c (Homo sapiens) (P28223 whole entry, looked up, one chain of several): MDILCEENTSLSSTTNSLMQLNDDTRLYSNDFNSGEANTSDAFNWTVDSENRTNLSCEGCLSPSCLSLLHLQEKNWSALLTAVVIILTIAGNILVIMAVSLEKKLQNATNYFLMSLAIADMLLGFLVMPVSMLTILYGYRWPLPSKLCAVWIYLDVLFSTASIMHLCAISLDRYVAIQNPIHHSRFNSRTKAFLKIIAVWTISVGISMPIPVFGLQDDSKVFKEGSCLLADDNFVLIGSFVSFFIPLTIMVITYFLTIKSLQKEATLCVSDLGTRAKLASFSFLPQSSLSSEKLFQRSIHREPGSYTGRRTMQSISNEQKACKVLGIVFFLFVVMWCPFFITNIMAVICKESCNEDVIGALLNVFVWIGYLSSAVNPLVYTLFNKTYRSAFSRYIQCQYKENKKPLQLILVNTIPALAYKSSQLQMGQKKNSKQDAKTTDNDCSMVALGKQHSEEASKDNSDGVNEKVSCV

Chain of 5-hydroxytryptamine receptor 2A (P28223 whole entry): as the sequence (P28223 whole entry, looked up, one chain of several) above

With `O=S(=O)(c1cccc2cccnc12)N(CCCN1CCN(c2cccc(C(F)(F)F)c2)CC1)CC1CCCCC1`, the IC50 (commonly the midpoint of a concentration-inhibition curve) in assay [1] was determined as 29.1 nM; in assay [2] it was 38.8 nM; in assay [3] it was 160 nM.

On to `CC(CCN1CCN(c2ccc(F)cc2)CC1)NS(=O)(=O)c1ccc2ccccc2c1` (centres undefined), for which the IC50 was found to be 6.2 nM in assay [1], 90 nM in assay [2] and 526 nM in assay [3]. The values for the Ratio IC50 (in the assay listed under Homo sapiens; in assay [4]) were 85 and 15, respectively.

Regarding `O=S(=O)(c1ccc2ccccc2c1)N(CCCN1CCN(c2cccc(C(F)(F)F)c2)CC1)CC1CC1`, the IC50 turned out to be 221 nM in assay [1], 304 nM in assay [2] and 342 nM in assay [3].

For `COc1ccc(S(=O)(=O)N(CCCN2CCN(c3ccc(F)cc3)CC2)CC2CCCCC2)cc1`, the IC50 in assay [1] worked out at 3.4 nM; in assay [2], 40 nM; in assay [3], 980 nM.

For the compound `O=S(=O)(c1cccc2cccnc12)N(CCCN1CCN(c2ccc(F)cc2)CC1)CC1CC1`, the IC50 amounted to 8.3 nM in assay [1], 4750 nM in assay [2] and 35.3 nM in assay [3].

On to `O=S(=O)(c1ccc2ccccc2c1)N(CCCN1CCN(c2cccc(C(F)(F)F)c2)CC1)CC1CCCCC1`, for which the IC50 in assay [1] is 13.1 nM; in assay [2] it was 66 nM; in assay [3], 888 nM.

Consider `COc1ccccc1N1CCN(CCCN(CC2CCCCC2)S(=O)(=O)c2cccc3cccnc23)CC1`, for which the IC50 amounted to 59.9 nM in assay [1], 118 nM in assay [2] and 24 nM in assay [3].

In the case of `CC(CCN1CCN(c2ccccc2)CC1)NS(=O)(=O)c1ccc2ccccc2c1` (centres undefined), the IC50 was found to be 12.7 nM in assay [1], 200 nM in assay [2] and 657 nM in assay [3]. Further, the Ratio IC50 in the assay listed under Homo sapiens came to 50; in assay [4], 16.

With `COc1ccccc1N1CCN(CCCN(CC2CC2)S(=O)(=O)c2cccc3cccnc23)CC1`, the IC50 in assay [1] amounted to 561 nM; in assay [2] it was 8310 nM; in assay [3], 12.3 nM.

Regarding `O=S(=O)(c1cccc2cccnc12)N(CCCN1CCN(c2ccccc2)CC1)CC1CCCCC1`, the IC50 in assay [1] amounted to 34.6 nM; in assay [2], 843 nM; in assay [3] it was 419 nM.

Take `O=S(=O)(c1ccc(C(F)(F)F)cc1)N(CCCN1CCN(c2ccccc2)CC1)CC1CC1`: the IC50 in assay [1] worked out at 70.8 nM; in assay [2], 565 nM; in assay [3], 334 nM.

Take `O=S(=O)(c1cccc2ccccc12)N(CCCN1CCN(c2ccccc2)CC1)CC1CC1`: the IC50 in assay [1] came to 171 nM; in assay [2], 1460 nM; in assay [3] it was 152 nM.

As for `O=S(=O)(c1ccc(F)cc1)N(CCCN1CCN(c2ccccc2)CC1)CC1CC1`, the IC50 in assay [1] was determined as 142 nM; in assay [2], 1980 nM; in assay [3] it was 147 nM.

For the compound `COc1ccc(S(=O)(=O)N(CCCN2CCN(c3ccccc3OC)CC2)CC2CC2)cc1`, the values for the IC50 in assay [1], in assay [2] and in assay [3] were 2210 nM, 1980 nM and 316 nM, respectively.

In the case of `O=S(=O)(c1ccc2ccccc2c1)N(CCCN1CCN(c2ccccc2)CC1)CC1CC1`, the IC50 in assay [1] came out at 35.9 nM; in assay [2], 479 nM; in assay [3] it was 117 nM.

Regarding `COc1ccc(S(=O)(=O)N(CCCN2CCN(c3cccc(C(F)(F)F)c3)CC2)CC2CC2)cc1`, the 50% inhibitory concentration (IC50) in assay [1] was found to be 726 nM; in assay [2], 1030 nM; in assay [3], 124 nM.

For `O=[N+]([O-])c1ccc(S(=O)(=O)N(CCCN2CCN(c3ccccc3)CC2)CC2CC2)cc1`, the IC50 in assay [1] came to 180 nM; in assay [2], 1940 nM; in assay [3], 500 nM.

For `O=S(=O)(c1ccc(F)cc1)N(CCCN1CCN(c2ccccc2)CC1)CC1CCCCC1`, the IC50 was 13.2 nM in assay [1], 294 nM in assay [2] and 110 nM in assay [3].

Turning to `O=S(=O)(c1ccc(C(F)(F)F)cc1)N(CCCN1CCN(c2ccccc2)CC1)CC1CCCCC1`, the figures for the 50% inhibitory concentration (IC50) in assay [1], in assay [2] and in assay [3] were 7.1 nM, 156 nM and 456 nM, respectively.

As for `O=S(=O)(c1cccc2cccnc12)N(CCCN1CCN(c2ccc(Cl)c(Cl)c2)CC1)CC1CCCCC1`, the IC50 in assay [1] was found to be 7.7 nM; in assay [2], 66.5 nM; in assay [3] it was 2300 nM.

In the case of `O=[N+]([O-])c1ccc(S(=O)(=O)N(CCCN2CCN(c3ccccc3)CC2)CC2CCCCC2)cc1`, the 50% inhibitory concentration (IC50) is 4.2 nM in assay [1], 45.7 nM in assay [2] and 87 nM in assay [3].

As for `COc1ccc(S(=O)(=O)N(CCCN2CCN(c3ccccc3OC)CC2)CC2CCCCC2)cc1`, the values for the IC50 in assay [1], in assay [2] and in assay [3] were 16.3 nM, 200 nM and 172 nM, respectively.

With `COc1ccc(S(=O)(=O)N(CCCN2CCN(c3cccc(C(F)(F)F)c3)CC2)CC2CCCCC2)cc1`, the IC50 in assay [1] came to 19.5 nM; in assay [2], 33 nM; in assay [3] it was 678 nM.

In the case of `COc1ccc(S(=O)(=O)N(CCCN2CCN(c3ccc(F)cc3)CC2)CC2CC2)cc1`, the IC50 in assay [1] is 72.5 nM; in assay [2] it was 723 nM; in assay [3], 93 nM.

Take `CC(CCN1CCN(c2cccc(C(F)(F)F)c2)CC1)NS(=O)(=O)c1ccc2ccccc2c1` (centres undefined): the IC50 in assay [1] came out at 180 nM; in assay [2], 942 nM; in assay [3], 363 nM.

With `O=S(=O)(c1ccc2ccccc2c1)N(CCCN1CCN(c2ccc(F)cc2)CC1)CC1CC1`, the results for the IC50 in assay [1], in assay [2] and in assay [3] were 51 nM, 343 nM and 49.6 nM, respectively.

For `O=S(=O)(c1ccc2ccccc2c1)N(CCCN1CCN(c2ccc(F)cc2)CC1)CC1CCCCC1`, the IC50 came out at 0.5 nM in assay [1], 24 nM in assay [2] and 1510 nM in assay [3]. Also, the Ratio IC50 was determined as 3000 in the assay filed under Homo sapiens and 50 in assay [4].

Consider `O=S(=O)(c1cccc2cccnc12)N(CCCN1CCN(c2cccc(C(F)(F)F)c2)CC1)CC1CC1`, for which the figures for the IC50 in assay [1], in assay [2] and in assay [3] were 75 nM, 694 nM and 6.3 nM, respectively.

On to `COc1ccc(S(=O)(=O)N(CCCN2CCN(c3ccccc3)CC2)CC2CCCCC2)cc1`, for which the values for the IC50 in assay [1], in assay [2] and in assay [3] were 9.4 nM, 79 nM and 567 nM, respectively.

`O=S(=O)(c1cccc2cccnc12)N(CCCN1CCN(c2ccccc2)CC1)CC1CC1`: the results for the IC50 in assay [1], in assay [2] and in assay [3] were 292 nM, 2160 nM and 749 nM, respectively.

For `O=S(=O)(c1ccc2ccccc2c1)N(CCCN1CCN(c2ccccc2)CC1)CC1CCCCC1`, the IC50 in assay [1] was determined as 0.7 nM; in assay [2] it was 65 nM; in assay [3] it was 1240 nM. The Ratio IC50 in the assay filed under Homo sapiens was 1500; in assay [4], 100.

In the case of `O=S(=O)(c1cccc2ccccc12)N(CCCN1CCN(c2ccccc2)CC1)CC1CCCCC1`, the IC50 in assay [1] worked out at 2.6 nM; in assay [2] it was 50.7 nM; in assay [3], 195 nM.

As to `O=S(=O)(c1cccc2cccnc12)N(CCCN1CCN(c2ccc(F)cc2)CC1)CC1CCCCC1`, the 50% inhibitory concentration (IC50) in assay [1] is 5.1 nM; in assay [2] it was 136 nM; in assay [3] it was 442 nM.

For the compound `COc1ccccc1N1CCN(CCCN(CC2CC2)S(=O)(=O)c2ccc3ccccc3c2)CC1`, the IC50 was 85.8 nM in assay [1], 549 nM in assay [2] and 188 nM in assay [3].

Turning to `COc1ccc(S(=O)(=O)N(CCCN2CCN(c3ccccc3)CC2)CC2CC2)cc1`, the IC50 stood at 136 nM in assay [1], 691 nM in assay [2] and 121 nM in assay [3].

Consider `COc1ccccc1N1CCN(CCC(C)NS(=O)(=O)c2ccc3ccccc3c2)CC1` (centres undefined), for which the IC50 in assay [1] was 664 nM; in assay [2] it was 539 nM; in assay [3] it was 316 nM.

As for `COc1ccccc1N1CCN(CCCN(CC2CCCCC2)S(=O)(=O)c2ccc3ccccc3c2)CC1`, the results for the IC50 in assay [1], in assay [2] and in assay [3] were 11.6 nM, 70 nM and 500 nM, respectively.
